# Bioassay records from PubChem.
# A selection: hits, their analogues and other compounds. The true share with any hit is near 3.7%.
# Kir21 inh – inhibitors of mouse Kir2.1 inward-rectifier potassium channel; Inward rectifier potassium channel 2 (Mus musculus), P35561; B-score at 10 µM; 0.85% of 310,000 active; HEK293-Kir2.1, FluxOR thallium flux fluorescence; stronger effect = lower value;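 active = fluorescence ratio B-score at or below minus 3 SD of library scores, with starting-brightness B-score within 2 SD, cut at about -4.2 in these data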;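 also: channel flux triggered by added potassium and thallium sulfate stimulus; B-score of peak minus minimum fluorescence over baseline after thallium stimulus; more negative B-score means stronger Kir2.1 block with less thallium influx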
# KCNK3 inh – human KCNK3 channel inhibitors, primary screen, CHO cells, FluxOR thallium flux, B-score; FluxOR fluorescence; stronger effect = lower value; 0.84% of 340,000 active; AID 602410, 2012; B-score at 10 µM; Potassium channel subfamily K member 3 (Homo sapiens), O14649;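 active = B-score under library mean minus 4 SD, starting fluorescence ratio at most library mean plus 5 SD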;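 also: more negative B-score means stronger inhibition of thallium flux through KCNK3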
# hERG protect – hERG rescue from dofetilide block, primary screen, cell-based, CHO-hERG, FluxOR thallium flux, dofetilide IC70; Voltage-gated inwardly rectifying potassium channel KCNH2 (Homo sapiens), Q12809; dofetilide IC70 present; activation (rescue from dofetilide block), less the hit threshold, % at 10 µM; 0.51% of 310,000 active; AID 1511, 2009;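 active = activation above the mean of controls blocked by dofetilide plus 5 SD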;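 also: thallium influx through hERG after potassium depolarization seen as dye fluorescence rise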
# Target sequence (Q12809 whole entry, looked up): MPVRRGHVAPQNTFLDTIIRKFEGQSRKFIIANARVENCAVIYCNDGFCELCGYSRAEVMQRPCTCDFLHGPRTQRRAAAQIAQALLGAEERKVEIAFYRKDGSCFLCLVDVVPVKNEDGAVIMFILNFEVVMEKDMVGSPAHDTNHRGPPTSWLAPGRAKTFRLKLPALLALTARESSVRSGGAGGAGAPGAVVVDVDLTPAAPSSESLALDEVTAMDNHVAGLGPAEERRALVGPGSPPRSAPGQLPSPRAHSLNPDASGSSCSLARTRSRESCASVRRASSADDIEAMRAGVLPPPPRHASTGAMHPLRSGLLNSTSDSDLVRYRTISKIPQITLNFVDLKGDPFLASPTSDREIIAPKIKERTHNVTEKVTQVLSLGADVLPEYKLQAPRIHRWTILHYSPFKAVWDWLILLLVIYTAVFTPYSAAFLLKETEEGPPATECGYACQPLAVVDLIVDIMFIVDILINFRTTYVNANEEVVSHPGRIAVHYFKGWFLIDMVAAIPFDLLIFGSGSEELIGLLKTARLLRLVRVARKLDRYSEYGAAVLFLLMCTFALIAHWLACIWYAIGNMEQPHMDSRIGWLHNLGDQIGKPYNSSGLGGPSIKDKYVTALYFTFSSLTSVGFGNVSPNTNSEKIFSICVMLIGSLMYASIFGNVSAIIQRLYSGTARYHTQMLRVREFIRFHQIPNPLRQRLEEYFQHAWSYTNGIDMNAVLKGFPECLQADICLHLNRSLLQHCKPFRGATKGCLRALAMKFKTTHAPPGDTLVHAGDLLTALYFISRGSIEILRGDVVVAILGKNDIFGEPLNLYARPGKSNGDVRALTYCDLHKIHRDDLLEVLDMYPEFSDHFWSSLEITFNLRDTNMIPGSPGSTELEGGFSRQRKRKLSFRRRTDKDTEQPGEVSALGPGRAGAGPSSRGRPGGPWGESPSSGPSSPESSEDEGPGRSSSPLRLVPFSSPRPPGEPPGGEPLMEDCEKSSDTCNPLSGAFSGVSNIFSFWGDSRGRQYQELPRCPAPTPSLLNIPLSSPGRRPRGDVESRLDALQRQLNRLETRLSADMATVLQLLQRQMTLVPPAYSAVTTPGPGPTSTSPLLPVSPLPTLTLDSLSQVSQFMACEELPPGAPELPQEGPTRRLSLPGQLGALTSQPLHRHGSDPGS
# KCNK9 block – KCNK9 potassium channel inhibitors, primary screen, HEK293 cells, thallium flux | FluxOR thallium flux fluorescence; stronger effect = lower value | B-score at 10 µM | 1.2% of 310,000 active;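 active = ratio B-score over 3 SD below the library mean, with starting fluorescence within 5 SD of its mean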;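 also: negative B-score means less thallium flux so channel inhibition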
# KCNQ1 inh – inhibitors of human KCNQ1 channel, primary screen, cell-based, thallium flux, high-throughput. Potassium voltage-gated channel subfamily KQT member 1 (Homo sapiens), P51787. CHO-K1 KCNQ1, FluxOR thallium flux fluorescence; stronger effect = higher value. B-score at 10 µM. 1.3% of 310,000 active. AID 2642, 2010;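 active = compounds whose thallium flux B-score, printed positive for inhibition, exceeds three library SD while starting fluorescence stays within three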;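 also: channel opened by potassium depolarization with thallium stimulus after 20 min compound exposure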
# KCNQ1 pot – potentiators or activators of KCNQ1 channel, primary screen, cell-based, thallium flux, high-throughput; 0.35% of 310,000 active; AID 2648, 2010; CHO-K1 KCNQ1, thallium flux FluxOR fluorescence; stronger effect = higher value; B-score at 10 µM; Potassium voltage-gated channel subfamily KQT member 1 (Homo sapiens), P51787;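 active = fluorescence ratio B-score, a plate-corrected score, at least three library SD, with initial intensity B-score within 5 SD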
#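 Assay system: CHO-K1 cells stably expressing KCNQ1; Medium: assay buffer with matched DMSO; Also added: K+/Tl+ depolarizing stimulus; Dosing: single dose; Timing: dye 90 min, compound 20 min, room temperature; Measured by: kinetic FluxOR thallium fluorescence, 10-s 1-Hz baseline, 110-s post-stimulus read; Read-out: peak-minus-minimum fluorescence over initial fluorescence, negative-control normalized, B-scored.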
# KCNK3 confirm – retest of human KCNK3 channel inhibitors, confirmation, CHO cells, FluxOR thallium flux, triplicate; shares compounds with KCNK3 inh; FluxOR fluorescence; 0% buffer, 100% carvedilol maximal block; ratio percent of control, % at 10 µM; 99% of 2,400 active; AID 651638, 2012;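 active = ratio percent of control, averaged over triplicates, above buffer control mean plus 5 SD, cut at about 64% in these data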;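 also: ratio is the fluorescence rise from min to max over baseline after thallium stimulus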
# KCNK3 noninduced – thallium flux inhibition in non-induced cells, primary screen, counter-screen for KCNK3 inhibitor project, cell-based, non-induced KCNK3 line, FluxOR thallium, triplicate. shares compounds with KCNK3 inh. non-induced KCNK3 parental cells; stronger effect = lower value. thallium flux ratio (lower = more inhibition) at 10 µM. 40% of 2,400 active;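 active = thallium flux ratio, averaged over three wells, more than 5 SD below the buffer control mean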;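 also: host cells are CHO cells without KCNK3 induction; ratio is peak minus trough fluorescence over baseline then normalized to buffer controls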
# The depositor's hits bear a star; i = inactive; x = not tested or not shown.
SMILES,Kir21 inh,KCNK3 inh,hERG protect,KCNK9 block,KCNQ1 inh,KCNQ1 pot,KCNK3 confirm,KCNK3 noninduced
COc1nc(-c2ccccc2)ccc1-c1noc(-c2ccccc2)n1,-0.01,-12*,-5,i,i,i,99*,i
CC(C)N(C(=S)NC1CC2CCC1C2)c1ccccc1 (stereo not drawn),0.28,-9.8*,-17,i,i,i,118*,0.16*
CCc1ccc(NC(=O)c2sc3nc(C)nc(N4CCN(c5ccccn5)CC4)c3c2C)cc1,-0.08,-12*,-15,i,6*,i,139*,0.11*
c1ccc2c(-c3c[nH]c4ccccc34)c3ccccc3nc2c1,0.26,-10*,1,i,i,i,123*,i
Cc1sc2ncnc(N3CCC(C(=O)Nc4ccc(Br)cc4Br)CC3)c2c1C,-2.9,-8.8*,-10,i,i,i,113*,i
CSc1nsc(SCC(=O)N2CCCCC2)n1,-0.28,i,-6,i,i,i,x,x
C=CCn1c(SCc2csc(C)n2)nc2sc3c(c2c1=O)CCCC3,0.02,-8.9*,-9,i,i,i,122*,0.14*
COc1ccc(C(=O)CC(=O)C(=O)Nc2ccccc2OC)cc1,-1.1,i,1,i,i,i,x,x
COc1ccc(C2CC2C(C)=O)cc1 (stereo not drawn),-2.6,i,-10,i,i,i,x,x
Nc1ccc(C(=O)OC2CCOC2=O)cc1[N+](=O)[O-] (stereo not drawn),0.03,i,-4,i,i,i,x,x
O=C(NCCCO)C(=O)Nc1cc2c3c(c1)CCC(=O)N3CCC2,-0.05,i,-9,i,i,i,x,x
CC(=O)Oc1ccc(N2C(=O)C3C4C=CC(CC4)C3C2=O)cc1[N+](=O)[O-] (stereo not drawn),-0.31,i,-13,i,i,i,x,x
Cc1cccc(OCCCn2c(=O)oc3ccc(C)cc32)c1,0.22,-9.3*,-7,i,i,i,94*,i
Cc1nc(N2CCCCC2)c2c(C)c(C(=O)Nc3cccc(C(F)(F)F)c3)sc2n1,-2.1,-11*,-5,i,13*,i,124*,0.12*
COC1(OC)C(/C=C/c2ccc(C)cc2)C(C#N)(C#N)C1(OC)OC (stereo not drawn),0.06,-10*,-15,i,i,i,133*,0.14*
COc1cccc(CNCCO)c1OCc1ccccc1Cl,-1.3,i,-4,i,i,i,x,x
CN(C)C(=O)CCc1ccc2c3c([nH]c2c1)[C@]1(CCc2ccccc2)[C@@H](C(=O)N2CCCCC2)C[C@H](CC(=O)NCCc2ccccn2)C(=O)N1CC3,x,i,x,x,x,x,x,x
O=C(NC(=S)N1CCN(c2ccccn2)CC1)c1ccco1,0.63,i,-7,i,i,i,x,x
O=C(Nc1ccc(S(=O)(=O)N2CCOCC2)cc1)c1cc(-c2cc(Cl)ccc2O)n[nH]1,1.3,-8.7*,-16,i,i,i,128*,0.13*
Cc1ccc(CNC(=O)CSc2nnc3n2CCCCC3)cc1,x,i,x,x,x,x,x,x
COC(=O)c1cc(=O)n(Cc2ccc3c(c2)OCO3)c(=Nc2ccccc2)s1,0.75,i,-15,i,i,i,x,x
CCN1CCN(CC(O)COC(c2ccccc2)c2ccccc2C)CC1 (stereo not drawn),0.06,i,-5,i,i,i,x,x
CSc1cccc(NC(=O)/C=C/c2cccc(Cl)c2)c1,0.82,-11*,-13,i,11*,i,128*,0.16*
CC(C)(C)c1nc(SCC(=O)NCc2cccs2)c2ccccc2n1,-2,i,-20,i,i,i,x,x
COc1ccc(Cl)cc1NC(=O)CN(C)CC(=O)Nc1ccccc1-c1ccccc1,1.6,-9.7*,0,i,i,i,99*,i
SMILES,Kir21 inh,KCNK3 inh,hERG protect,KCNK9 block,KCNQ1 inh,KCNQ1 pot,KCNK3 confirm,KCNK3 noninduced
O=S(=O)(NCC(c1ccco1)N1CCc2ccccc2C1)c1ccc(Br)cc1 (stereo not drawn),0.02,-8.7*,-8,i,i,i,114*,i
CCOC(=O)N1CCC(N2Cc3cccc(C(=O)NC(C)c4ccc5c(c4)OCCO5)c3C2=O)CC1 (stereo not drawn),-0.02,-13*,-14,i,i,i,101*,i
O=C1CCSc2ccc(Cl)cc2N1Cc1ccccc1,-1.5,i,-5,i,i,i,x,x
Cc1ccccc1NC1c2ccccc2C(=O)N1Cc1ccco1 (stereo not drawn),2.7,-10*,-13,i,i,i,119*,0.15*
S=C(Nc1ccccc1)Nc1ccc(OCc2ccccc2)cc1,1,i,-12,i,i,i,x,x
Cc1ccc(C)c(NC(=O)CCN2CCc3ccccc3C2)c1,-2.8,i,-10,i,i,i,x,x
Cc1cccc(C(=O)Nc2sc(C(=O)N3CCCC3)c(C)c2C#N)c1,0.94,i,-7,i,i,i,x,x
Cn1cnc(S(=O)(=O)N2CCN(C(c3ccccc3)c3ccccc3)CC2)c1,-0.02,i,-9,i,i,i,x,x
CC1CCc2sc(C(=O)N/N=C/c3ccc(O)cc3)cc2C1 (stereo not drawn),-1.6,-10*,-5,i,i,i,57*,i
CCC(CO)Nc1nc2ccc(Cl)cc2c2ccccc12 (stereo not drawn),0.05,-9.2*,-7,i,i,i,98*,i
Cc1cc(O)c(C(C)C)cc1C1(c2cc(C(C)C)c(O)cc2C)OC(=O)c2ccccc21,-3.1,-9.1*,-1,i,i,i,120*,0.15*
CCC(C(=O)NCCc1c[nH]c2ccc(C)cc12)c1ccccc1 (stereo not drawn),-4.5*,-8.8*,-2,-7.8*,i,i,110*,i
O=C(c1ccccc1)N1CCN(c2ccc([N+](=O)[O-])cc2-n2cccc2)CC1,0.14,i,-5,i,i,i,x,x
